Bioassay records from PubChem.
Hits are enriched below; roughly 3.8% of the tested compounds scored in any of these assays.
MrgX1 allo act: allosterically activates human MrgX1 receptor signaling; Q96LB2; MrgX1-HEK293, Fluo-4 calcium flux, FDSS; stronger effect = higher value; B-score at 10 µM; 0.63% of 310,000 active; AID 588675;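 active = plate-corrected calcium response at least 3 library SD above typical, normal starting fluorescence, not activating the receptor alone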;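 note: compound read alongside a low EC10 to EC30 dose of BAM8-22 agonist; peak minus trough fluorescence over baseline measured at the second addition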
Target sequence (Q96LB2 whole entry, looked up): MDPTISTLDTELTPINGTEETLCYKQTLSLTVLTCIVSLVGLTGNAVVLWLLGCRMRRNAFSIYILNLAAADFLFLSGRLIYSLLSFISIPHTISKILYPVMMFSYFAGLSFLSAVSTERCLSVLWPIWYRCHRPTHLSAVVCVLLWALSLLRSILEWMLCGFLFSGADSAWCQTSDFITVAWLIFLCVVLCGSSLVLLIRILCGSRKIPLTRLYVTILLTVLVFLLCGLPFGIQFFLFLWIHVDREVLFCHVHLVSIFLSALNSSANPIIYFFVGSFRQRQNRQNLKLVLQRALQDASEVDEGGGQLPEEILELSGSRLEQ
RGS4 inh: inhibitors of human RGS4 | 0.45% of 310,000 active | P49798 | B-score at 10 µM | HEK293 M3R/RGS4 inducible, Fluo-4 calcium flux; stronger effect = higher value; triggered by carbachol at its EC20 | AID 463165;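 active = B-score, a plate-corrected calcium signal, over three deviations above library mean, with baseline fluorescence within five deviations of library mean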;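 note: RGS4 expression induced by doxycycline in cells with stable M3 receptor; B-score is computed from the integrated fluorescence ratio over baseline after carbachol; higher B-score means a larger calcium signal and so more RGS4 inhibition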
Target sequence (P49798 whole entry, looked up): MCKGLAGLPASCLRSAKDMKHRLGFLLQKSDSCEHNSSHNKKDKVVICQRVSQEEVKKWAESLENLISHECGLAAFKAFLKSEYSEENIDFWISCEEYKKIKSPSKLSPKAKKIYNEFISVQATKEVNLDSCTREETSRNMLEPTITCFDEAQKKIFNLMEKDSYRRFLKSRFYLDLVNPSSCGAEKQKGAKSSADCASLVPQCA
Hep lipid drop: modulators of hepatic lipid droplet formation; AML12 mouse hepatocytes, oleate lipid droplets, BODIPY imaging; inhibition, % at 6.5 µM; 0.4% of 240,000 active; AID 1656;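 active = lipid droplet intensity inhibited by at least 50%, with more than 500 cells counted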
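Material: mouse AML12 hepatocyte cell line, fixed after treatment; Timing: compound with oleate, overnight; Technique: high-content imaging of BODIPY-stained droplets and DAPI nuclei; Probe or stimulus: oleate, 100 µM final; Dosing: compound at 6.5 µM only.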
MrgX1 antag: antagonists of human MrgX1 receptor; Q96LB2; B-score at 10 µM; 1.3% of 310,000 active; MRGX1-HEK293 calcium flux, Fluo-4, BAM8-22 antagonism; stronger effect = lower value;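 active = calcium-response B-score plate-corrected more than 3 library SD below zero, starting fluorescence within 5 deviations, no agonist response on first addition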;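 note: peak minus trough fluorescence over baseline after final BAM8-22 challenge near maximal dose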
RGS4 pot: potentiators or activators of RGS4; AID 463111; HEK293 M3R/inducible RGS4, carbachol calcium flux Fluo4; stronger effect = lower value; 0.92% of 310,000 active; B-score at 10 µM;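 active = B-score of the integrated calcium signal more than 4 SD below the library mean, with starting fluorescence not abnormally high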;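 note: negative B-score means reduced calcium response which marks RGS4 activation or potentiation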
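System – HEK293 FlpIn-TREx cells, stable M3R, doxycycline-inducible RGS4 · Reagent – ECmax carbachol challenge · Times – compound preincubation 20 min at room temperature before agonist · Technique – Fluo4 fluorescence kinetic imaging of calcium · Measure – B score of integrated Fluo4 ratio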
MrgX1 agonist: agonists of human MrgX1 receptor; B-score at 10 µM; 0.44% of 310,000 active; MrgX1-HEK293 cells, Fluo-4 calcium fluorescence, agonist mode; stronger effect = higher value; Q96LB2;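 active = calcium response B-score plate-corrected fluorescence ratio at least 3 library SD, with starting fluorescence B-score inside 5 SD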
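Test system: Stable human MrgX1 HEK293 cell line | Schedule: Overnight plating before 1 h dye loading | Read-out basis: Baseline-normalised fluorescence change ratio, B-scored | Detection: Kinetic calcium dye fluorescence, Fluo-4 NW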
Of the large screens only hits and unclear results are named; the others gave an inactive call.

Cn1c(Sc2ccccc2Cl)c(C=O)c2ccccc21	RGS4 pot -8.5 (no result: Hep lipid drop)
COc1ccc(CCNC(=O)/C(C#N)=C2\N=C(NC(=O)c3ccco3)c3ccccc32)cc1	MrgX1 antag -4.7 (no result: Hep lipid drop)
NC(CCCCc1ccccc1)c1cccc2ccccc12 (configuration not stated)	MrgX1 agonist 60.9 (no result: Hep lipid drop)
COCCCNC(=O)c1cccn2c(=O)c3cc4ccccc4cc3nc12	MrgX1 antag -8.48 (no result: Hep lipid drop)
COc1ccccc1CNC(=O)[C@H](C)NC(=O)C1CCN(C(=O)[C@@H](N)CC(C)C)CC1	none
C[N+]1(C)CCCC(OC(=O)C(O)(c2ccccc2)c2ccccc2)C1 (configuration not stated)	RGS4 pot -11 (no result: Hep lipid drop)
COc1ccc(C/C(N)=N/O)cc1	MrgX1 antag -8.3
COc1ccc(CCNC(=O)c2cc3c(=O)n4ccccc4nc3n(C3CCCCC3)c2=N)cc1	RGS4 pot -7.1
Cc1ccc(/C=C/C(=O)c2ccc([N+](=O)[O-])o2)cc1	RGS4 inh 9.84 (no result: Hep lipid drop)
Cc1cc(NC(=O)CCCn2nc([N+](=O)[O-])cc2C)no1	none
CC1C(=O)C(C)C(c2cc(Cl)ccc2O)NC1c1cc(Cl)ccc1O (configuration not stated)	none (no result: Hep lipid drop)
Cc1ccc(C(=O)N/C(=C\c2ccccc2)C(=O)NCCCn2ccnc2)cc1	none
O=[N+]([O-])c1ccc(/C=C/C2=NN(c3ccccc3)C(c3ccco3)C2)cc1 (configuration not stated)	MrgX1 allo act 9.68 (no result: RGS4 inh, RGS4 pot)
O=c1c(-c2ccc(Cl)cc2)cnc2n1CCS2	none
CCCN1CNc2c(c(=O)[nH]c(=S)n2CCc2ccc(OC)c(OC)c2)C1	none
CN(C)CCC=C1c2ccccc2CCc2ccccc21	none (no result: MrgX1 allo act, RGS4 inh, MrgX1 antag, RGS4 pot, MrgX1 agonist)
Cc1ccsc1C(=O)NCc1ccc(F)cc1	none
COc1ccc(NC(=O)NCc2ccncc2)cc1	none (no result: Hep lipid drop)
CCOC(=O)N1CCN(C(=O)CSCc2nc(-c3ccccc3C)oc2C)CC1	none (no result: Hep lipid drop)
O=C(CN1C(=O)NC2(CCCC2)C1=O)NCCC1=CCCCC1	RGS4 pot -7.3 (no result: Hep lipid drop)
Cc1ccc(COn2c(-c3ccc(Cl)cc3Cl)nc3ncccc32)cc1	RGS4 pot -8.65
CCOc1ccc(C(CC(=O)O)NC(=O)COc2ccccc2)cc1OC (configuration not stated)	MrgX1 antag -5.82
O=C(CCl)Nc1c2c(nn1-c1ccccc1)CSC2	none
CCOC1Cc2ccccc2N(C(N)=O)c2ccccc21 (configuration not stated)	none
COc1ccccc1C(CNC(=O)c1ccc(-c2ccccc2Cl)o1)N1CCCC1 (configuration not stated)	RGS4 pot -7.06 (no result: Hep lipid drop)
CCC1=NN2C(=N)/C(=C\c3cccn3-c3cccc(Cl)c3)C(=O)N=C2S1	MrgX1 allo act 10.5
COc1ccc(NC(=O)/C=C/c2ccccc2)c([N+](=O)[O-])c1	MrgX1 antag -7.1
CCc1ccc(C2C(C#N)=C(N)SC(N)=C2C#N)cc1	MrgX1 antag -5.32 (no result: Hep lipid drop)
NCCNC(=O)Cc1cccc(NC(=O)Cc2ccc(Nc3ncnc4c3ncn4[C@@H]3O[C@H](CO)[C@@H](O)[C@H]3O)cc2)c1	MrgX1 allo act 8.2
Clc1ccc2c(c1)C(N1CCNCC1)Cc1ccccc1S2 (configuration not stated)	RGS4 pot -7.8
CCc1nc(C(N)=O)c2[nH]c(=O)n(-c3ccc(OC)cc3OC)c2n1	none
CCN(CC)CCCNC(=S)N(CCCO)Cc1cc2cc3c(cc2[nH]c1=O)OCO3	none
O=C(Nc1ccccc1F)C(=Cc1sc(N2CCOCC2)nc1-c1ccccc1)C(=O)Nc1ccccc1F	Hep lipid drop 68
Cc1ccc(NC(=O)CSc2ncc3ccccn23)cc1C	RGS4 pot -7.54
CC(/C=C1\SC(=S)N(c2ccc(C(=O)O)cc2)C1=O)=C\c1ccccc1	MrgX1 antag -9.6, RGS4 pot -8.4
Cc1ccc(/C=N/n2cnc3sc(C)c(C)c3c2=O)o1	none
CCC(C)N(C(=O)c1csnn1)C(C(=O)NC1CCCC1)c1c(F)cccc1Cl (configuration not stated)	none
O=C(NC1C2CC3CC(C2)CC1C3)c1ccc(Br)o1 (configuration not stated)	none
Cc1sc(NC(=O)CSC2=NCCS2)nc1-c1ccccc1	none
Cc1ccc(CNC(=O)COc2ccc(C)nc2[N+](=O)[O-])cc1	none
C=CCn1c(NS(=O)(=O)c2ccccc2)c(S(=O)(=O)c2ccc(C)cc2)c2nc3ccccc3nc21	none
O=C(COC(=O)CNC(=O)c1ccc(Br)o1)Nc1ccccc1OC(F)F	none
Cc1cccc(NC(=S)N(Cc2cccs2)Cc2cc3cc(C)cc(C)c3[nH]c2=O)c1	MrgX1 antag -5.4
C#CCOCCOCCOCCNc1nc(N2CCN(C(=O)CCCCCCCCCCNC(=O)[C@H]([C@@H](C)CC)n3cc(CCCCN=C(N)N)nn3)CC2)nc(N2CCN(C(=O)CCCCCCCCCCNC(=O)[C@H](CCCCN)n3cc(C[C@@H](C)CC)nn3)CC2)n1	MrgX1 agonist 61 (no result: RGS4 inh, Hep lipid drop, RGS4 pot)
Cc1ccc(C(=O)c2c(C)oc3c2C(=O)C(=O)c2ccccc2-3)cc1	RGS4 pot -7.5 (no result: Hep lipid drop)
O=C(NC1CCCCC1)C1COc2ccccc2O1 (configuration not stated)	RGS4 pot -7.6 (no result: Hep lipid drop)
CCN(CC)CCN1C(=O)c2oc3ccccc3c(=O)c2C1c1ccccc1 (configuration not stated)	MrgX1 antag -6 (no result: Hep lipid drop)
CCC[n+]1c2ccccc2cc2ccccc21	MrgX1 agonist 26 (no result: Hep lipid drop)
O=C(CC1SC(=Nc2ccccc2)N(CCCO)C1=O)Nc1ccc(Cl)cc1 (configuration not stated)	MrgX1 antag -4.59, RGS4 pot -9.07
Cc1ccc(S(=O)(=O)NCC(=O)N(CC(=O)NCc2ccco2)Cc2ccccc2)cc1	MrgX1 agonist 36
O=Cc1cc(Br)c(OC(=O)N2CCOCC2)c(Br)c1	MrgX1 agonist 27
O=C(O)CCn1c(SCCOc2ccccc2)nc2ccccc21	none
Cc1cc(-c2ccccc2)c2ccc(NC(=O)C(C)(C)C)nc2n1	none
Cc1ncc(CO)c(/C=N/NC(=S)Nc2ccc(Cl)c(Cl)c2)c1O	MrgX1 antag -9.6
CC12CCC(C/C1=N/OC(=O)c1cccc([N+](=O)[O-])c1)C2(C)C (configuration not stated)	MrgX1 allo act 9.8
Cc1cccc(N=C2NC(=O)/C(=C/c3cccnc3)S2)c1C	none
C[n+]1c2n(c3ccccc31)N=C(c1ccc(-c3ccccc3)cc1)CS2	MrgX1 antag -6.5
